The target in data set [1] is T1, Cholinesterase (Homo sapiens, UniProt P06276). Put plainly: Inhibition of BChE in human serum at 20 uM by Ellman's method. The class given is cell-free. The essentials:
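Human serum BChE, 0.02 U, in 0.1 M phosphate pH 8.0 with 340 μM DTNB and 5% methanol final. Compound preincubated with enzyme 20 min at 37 °C, then 550 μM butyrylthiocholine iodide added. Initial rate read as A412 over 240 s, with an enzyme-free blank. Percent inhibition at a single 20 μM. Mean of ≥2 independent experiments, each in triplicate.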

Data set [2] in a line: Antioxidant activity assessed as gallic acid equivalents by HORAC assay. Type of data set: functional. The essentials: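 Hydroxyl radical scavenging (HORAC kit). Methanol stocks (2-4 mM) diluted to 50 µM in assay buffer. Sample and fluorescein incubated 30 min at room temperature, then hydroxyl radical initiator and Fenton reagent added. Fluorescence decay read at ex 480/em 530 nm. AUC minus blank, divided by AUC of 50 µM gallic acid minus blank, gives gallic acid equivalents.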

For data set [3], the target named is T2, Acetylcholinesterase (Homo sapiens, UniProt P22303). The experiment in a line: Inhibition of AChE in human serum at 20 uM by Ellman's method. The class given is cell-free.
The target of data set [4] is Amyloid-beta precursor protein (Homo sapiens) (UniProt P05067). Put plainly: Inhibition of amyloid beta42 (unknown origin) aggregation assessed as non toxic aggregrates formation measured after 48 hrs TEM imaging analysis. Put shortly:
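Synthetic Aβ42, freeze-dried, redissolved in PBS pH 7.4 to 60 µM and vortexed about 5 min. Compound added at 1:5 Aβ42:compound. A 20 µL aliquot applied to the grid for 2 min, negatively stained with 1% uranyl acetate for 2 min, dried and imaged by TEM at 120 kV.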

For data set [5], the target named is T1, Cholinesterase. Put plainly: Inhibition of BChE in human serum by Ellman's method. Type of data set: cell-free. Put shortly:
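Human serum BChE, 0.02 U, in 0.1 M phosphate pH 8.0 with 340 μM DTNB and 5% methanol final. 20 min enzyme–compound preincubation at 37 °C, then 550 μM butyrylthiocholine iodide added. Rate from A412 slope over 240 s, blank-corrected. Five concentrations chosen to give 20–80% inhibition. IC50 taken from log concentration–inhibition curves. Mean of ≥2 independent triplicate experiments.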
A general note: DTNB colorimetry detects thiols as they appear.

Data set [6] has as its target T2, Acetylcholinesterase. The experiment in a line: Inhibition of AChE in human serum by Ellman's method. The class given is cell-free.
Data set [7] can be described thus: Stability in plasma (unknown orgin) measured after 120 mins. The class given is ADME, cell-free. The note with it: read-out: Stability. Put shortly:
(§1)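 Pooled human plasma. Compound added from a 1 µM DMSO solution and incubated at 37 °C for 0, 15, 30, 60 or 120 min. Reaction stopped with cold acetonitrile containing internal standard, then centrifuged. Supernatant analysed by reverse-phase C18 HPLC-MS in positive mode. Compound/IS peak-area ratio at each time, relative to 0 min, gives percent remaining. Phosphate buffer pH 7.4 used as control matrix, rivastigmine as positive control.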

A short description of data set [8]: Stability in plasma (unknown orgin) measured upto 60 mins. Type of data set: ADME, cell-free. The following applies: 1 h. The essentials:
as §1

The subject of another data set is SH-SY5Y. The experiment in a line: Inhibition of TBH-induced reactive oxygen species production in human SHSY-5Y cells at 10 uM preincubated for 24 hrs followed by TBH addition by DCFH-DA staining based flow cytometry. Type of data set: functional, cell-based. On the technique in general: In flow cytometry, cells or beads pass a laser one at a time.
A further data set has as its system HepG2. Put plainly: Cytotoxicity against human HepG2 cells assessed as cell viability upto 10 uM for 24 hrs by MTT assay. Type of data set: toxicity, cell-based. The note with it: hepg2, 24 h. The essentials: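 HepG2 cells grown in DMEM with 10% FBS and penicillin/streptomycin at 37 °C, 5% CO2. Seeded at 5×10^3 cells/well and left to adhere overnight. Exposed 24 h to 1.25-10 µM, with DMSO vehicle as control. Then 300 µM MTT in DMEM for 2 h at 37 °C. Formazan dissolved in DMSO and read at 570 nm.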
Background: Tetrazolium dyes change colour on reduction, which living cells bring about.

Data set [9] in a line: Solubility of compound in 5% DMSO/PBS solution. Type of data set: physicochemical.

SMILES strings stand for the structures. Calls of active or inactive are those of the source. No cut-off for these calls is given here.

T1 sequence (P06276 whole entry): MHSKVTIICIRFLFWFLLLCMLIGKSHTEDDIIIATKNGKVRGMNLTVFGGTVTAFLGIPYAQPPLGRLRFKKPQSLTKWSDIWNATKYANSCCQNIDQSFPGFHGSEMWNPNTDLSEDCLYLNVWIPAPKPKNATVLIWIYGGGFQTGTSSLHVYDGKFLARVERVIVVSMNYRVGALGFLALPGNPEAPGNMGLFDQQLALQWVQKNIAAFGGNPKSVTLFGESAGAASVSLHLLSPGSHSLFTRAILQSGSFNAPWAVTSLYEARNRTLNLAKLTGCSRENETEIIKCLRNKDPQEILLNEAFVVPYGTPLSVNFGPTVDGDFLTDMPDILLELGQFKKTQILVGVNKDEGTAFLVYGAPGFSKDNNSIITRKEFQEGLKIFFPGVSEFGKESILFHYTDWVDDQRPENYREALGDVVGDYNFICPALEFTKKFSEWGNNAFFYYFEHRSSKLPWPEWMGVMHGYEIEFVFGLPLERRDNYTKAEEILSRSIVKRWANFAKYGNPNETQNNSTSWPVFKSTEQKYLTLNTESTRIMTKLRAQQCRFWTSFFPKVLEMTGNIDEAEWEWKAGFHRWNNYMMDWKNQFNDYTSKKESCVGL
T2 sequence (P22303 whole entry): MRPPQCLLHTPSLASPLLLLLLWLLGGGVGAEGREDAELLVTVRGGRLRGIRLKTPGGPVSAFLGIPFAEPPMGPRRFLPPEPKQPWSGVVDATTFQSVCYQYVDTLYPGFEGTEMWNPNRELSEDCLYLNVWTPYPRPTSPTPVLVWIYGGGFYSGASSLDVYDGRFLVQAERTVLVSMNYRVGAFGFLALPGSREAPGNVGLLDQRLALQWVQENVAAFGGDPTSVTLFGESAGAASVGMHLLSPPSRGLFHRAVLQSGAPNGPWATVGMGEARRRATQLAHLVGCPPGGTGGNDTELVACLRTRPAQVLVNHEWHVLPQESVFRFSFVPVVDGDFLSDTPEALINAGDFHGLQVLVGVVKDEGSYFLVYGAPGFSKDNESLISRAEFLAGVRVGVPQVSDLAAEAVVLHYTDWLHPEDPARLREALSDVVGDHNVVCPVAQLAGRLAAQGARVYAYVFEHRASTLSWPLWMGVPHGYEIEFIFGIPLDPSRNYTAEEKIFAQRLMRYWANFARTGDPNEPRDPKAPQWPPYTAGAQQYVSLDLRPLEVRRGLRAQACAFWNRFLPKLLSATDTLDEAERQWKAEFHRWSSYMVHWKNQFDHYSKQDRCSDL
Chain of Amyloid-beta precursor protein (Homo sapiens) (P05067 whole entry): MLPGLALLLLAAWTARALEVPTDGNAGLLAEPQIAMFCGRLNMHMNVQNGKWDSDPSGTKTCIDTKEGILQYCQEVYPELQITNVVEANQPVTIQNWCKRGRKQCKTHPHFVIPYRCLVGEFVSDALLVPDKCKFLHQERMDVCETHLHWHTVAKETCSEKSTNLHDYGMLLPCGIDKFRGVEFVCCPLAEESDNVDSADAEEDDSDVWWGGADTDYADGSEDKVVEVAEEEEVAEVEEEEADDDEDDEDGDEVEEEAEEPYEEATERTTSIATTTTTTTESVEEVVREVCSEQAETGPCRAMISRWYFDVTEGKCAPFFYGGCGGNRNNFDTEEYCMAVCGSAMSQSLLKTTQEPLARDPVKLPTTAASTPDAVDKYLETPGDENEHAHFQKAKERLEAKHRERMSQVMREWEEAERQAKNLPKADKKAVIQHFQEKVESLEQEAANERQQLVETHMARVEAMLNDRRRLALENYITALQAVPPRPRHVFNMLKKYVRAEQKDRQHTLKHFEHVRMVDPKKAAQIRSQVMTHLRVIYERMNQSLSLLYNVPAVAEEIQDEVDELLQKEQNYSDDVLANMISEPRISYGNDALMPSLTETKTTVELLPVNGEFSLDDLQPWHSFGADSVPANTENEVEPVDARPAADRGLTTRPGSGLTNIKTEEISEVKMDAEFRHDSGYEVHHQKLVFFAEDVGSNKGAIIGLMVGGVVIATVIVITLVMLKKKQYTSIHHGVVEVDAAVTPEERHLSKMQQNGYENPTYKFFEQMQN

Broadly, the inhibition is the percentage by which the read-out fell short of the control. In the case of `OCCCCCCCCc1ccc(CN2CCNCC2)c(O)c1`, the inhibition is 17.7% against Cholinesterase [1] and under 10% against Acetylcholinesterase [3]. For the same molecule, the Activity in data set [2] turned out to be 1.49 equiv.

Consider `OCCCCCCCCc1ccc(CN2CCOCC2)c(O)c1`, for which the inhibition was under 10% on Cholinesterase [1] and under 5% against Acetylcholinesterase [3]. For the same molecule, the inhibition result in [4] is “Active”. Besides, the Activity in [2] came out at 9.73 equiv.

For `CN1CCN(Cc2ccc(CCCCCCCCO)cc2O)CC1`, the figures for the inhibition at Cholinesterase [1] and against Acetylcholinesterase [3] were 10.6% and under 5%, respectively. The Activity in data set [2] was determined as 4.8 equiv.

In general, IC50 refers to the midpoint of a concentration-inhibition curve. Lower therefore signals greater potency. For `CN(Cc1ccccc1)Cc1ccc(CCCCCCCCO)cc1O`, the inhibition against Cholinesterase [1] is 68.3%; against Acetylcholinesterase [3] it was 19.4%. Besides, the inhibition result in data set [4] was “Active”. In addition, in data set [2], the Activity came out at 3.7 equiv. In addition, the half-inhibitory concentration (IC50) against Cholinesterase [5] is 6.74 µM.

Consider `OCCCCCCCCc1ccc(CN2CCCC2)c(O)c1`, for which the inhibition at Cholinesterase [1] was 59%; against Acetylcholinesterase [3], 31.1%. Moreover, the Activity in data set [2] came out at 4.88 equiv. In addition, the half-inhibitory concentration (IC50) against Acetylcholinesterase [6] worked out at 47.6 µM; against Cholinesterase [5], 13.3 µM.

Regarding `OCCCCCCCCc1ccc(CN2CCSCC2)c(O)c1`, the figures for the inhibition against Cholinesterase [1] and on Acetylcholinesterase [3] were 16.6% and 12.1%, respectively. Moreover, in data set [2], the Activity amounted to 4.38 equiv.

For the molecule `COc1cc(/C=C/C(=O)O)ccc1O`, the Activity in [2] came out at 4.04 equiv.

As usually defined, the solubility is the dissolved amount per volume that the medium holds. `OCCCCCCCCc1ccc(CN2CCCCC2)c(O)c1`: the remaining at 2 h in [7] was 97%. Further, the Stability result in data set [8] is “Stable”. Moreover, the inhibition result (in the data set on SH-SY5Y; in [4]) was “Active” in each case. For the same molecule, the values for the Activity result (in the data set on HepG2; in data set [2]) were “Non-Toxic” and 4.37 equiv, respectively. The results for the inhibition on Cholinesterase [1] and against Acetylcholinesterase [3] were 73.5% and 40.5%, respectively. The IC50 is 30 µM on Acetylcholinesterase [6] and 6.12 µM at Cholinesterase [5]. The solubility in data set [9] was under 3.9 mM.

As for `OCCCCCCCCc1ccc(CN2CCCCCC2)c(O)c1`, the remaining at 2 h in data set [7] came out at 85%. Moreover, the Stability result in data set [8] is reported as “Stable”. In addition, the inhibition result (in the data set on SH-SY5Y; in data set [4]) was “Active” throughout. Moreover, the Activity result with HepG2 is “Non-Toxic”; in [2], 3.5 equiv. Further, the results for the inhibition against Cholinesterase [1] and on Acetylcholinesterase [3] were 77.1% and under 10%, respectively. In addition, the figures for the IC50 against Acetylcholinesterase [6] and at Cholinesterase [5] were 785 µM and 4.62 µM, respectively. Also, in data set [9], the solubility is under 5 mM.

For the molecule `CCN(CC)Cc1ccc(CCCCCCCCO)cc1O`, the inhibition against Cholinesterase [1] was 50.5%; at Acetylcholinesterase [3], 12.4%. Moreover, the inhibition entry in [4] is “Active”. In [2], the Activity stood at 5.49 equiv. This molecule came in with an IC50 on Cholinesterase [5] of 17.5 µM.

Regarding `CC(=O)N1CCN(Cc2ccc(CCCCCCCCO)cc2O)CC1`, the inhibition against Cholinesterase [1] is under 5%; on Acetylcholinesterase [3], under 10%. Moreover, the Activity in data set [2] worked out at 4.52 equiv.

The values are drawn from ChEMBL document CHEMBL5136960, “Discovery of sustainable drugs for Alzheimer's disease: cardanol-derived cholinesterase inhibitors with antioxidant and anti-amyloid properties” (RSC Med Chem, 2021).
